Test results taken from ChEMBL document CHEMBL1152451 (J Med Chem, 2009).

How the values were obtained:
Assay type in all cases: ADME, organism-based
[1] = Drug level in spontaneously hypersensitive rat at 300 mg/kg, po qd for 8 days measured after 4 hrs post dose; design: dose 300 mg/kg, route oral; conditions: spontaneously hypersensitive rat (SHR), in vivo, read-out: Drug uptake
[2] = Drug level in spontaneously hypersensitive rat at 300 mg/kg, po qd for 8 days measured after 24 hrs post dose; design: dose 300 mg/kg, route oral; conditions: spontaneously hypersensitive rat (SHR), in vivo, read-out: Drug uptake
Rattus norvegicus [3] = assay: Increase in endogenous 14,15-EET/DHET ratio in spontaneously hypersensitive rat kidney at 300 mg/kg, po for 8 days by LC/MS/MS analysis; design: dose 300 mg/kg, route oral; conditions: in vivo, 192 h
Method in brief: (§1)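 SHRs given daily oral doses, with kidneys analysed for endogenous epoxide/diol ratios and for 20-HETE. A parallel PK group of SHRs was sampled on the eighth day of dosing at 4 and 24 h postdose.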

Rattus norvegicus [4] = assay: Increase in endogenous 20-HETE level in spontaneously hypersensitive rat kidney at 300 mg/kg, po for 8 days by LC/MS/MS analysis; design: dose 300 mg/kg, route oral; conditions: in vivo, 192 h; method in brief: as §1
[5] = Bioavailability in spontaneously hypersensitive rat at 1 mg/kg, iv and 2 mg/kg, po; conditions: spontaneously hypersensitive rat (SHR), in vivo
[6] = Clearance in spontaneously hypersensitive rat at 1 mg/kg, iv and 2 mg/kg, po; conditions: spontaneously hypersensitive rat (SHR), in vivo
[7] = Volume of distribution at steady state in spontaneously hypersensitive rat at 1 mg/kg, iv and 2 mg/kg, po; conditions: spontaneously hypersensitive rat (SHR), in vivo, read-out: Vdss
[8] = Half life in spontaneously hypersensitive rat at 1 mg/kg, iv and 2 mg/kg, po; conditions: spontaneously hypersensitive rat (SHR), in vivo

concentration at 4 h [1]	concentration at 24 h [2]	fold change (FC) (Rattus norvegicus [3])	fold change (FC) (Rattus norvegicus [4])	bioavailability [5]	clearance [6]	Vd [7]	half-life [8]	SMILES
35 µM	20 µM	2	2.5	–	–	–	–	O=C(N[C@@H]1C[C@H]1c1ccccc1)N1CCC(c2nc(-c3ccccn3)no2)CC1
–	–	–	–	77%	29 mL/min/kg	2.7 L/kg	1.4 h	O=C(NC1CC1c1ccccc1)N1CCC(c2nc(-c3ccccn3)no2)CC1 (stereo in doubt; 2d)
